Screens as filed in PubChem.
OX1R antag-1: antagonists of human orexin 1 receptor (OX1R); O43613; OX1R-expressing cells, FRET antagonist read-out; inhibition, % at 6.6 µM; 1.8% of 330,000 active; in the data active means inhibition mostly above about 38%, no sharp cut-off; inactive means mostly below about 40%;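 further: 0% = agonist challenge alone and 100% = reference antagonist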
Target sequence (O43613 whole entry, looked up): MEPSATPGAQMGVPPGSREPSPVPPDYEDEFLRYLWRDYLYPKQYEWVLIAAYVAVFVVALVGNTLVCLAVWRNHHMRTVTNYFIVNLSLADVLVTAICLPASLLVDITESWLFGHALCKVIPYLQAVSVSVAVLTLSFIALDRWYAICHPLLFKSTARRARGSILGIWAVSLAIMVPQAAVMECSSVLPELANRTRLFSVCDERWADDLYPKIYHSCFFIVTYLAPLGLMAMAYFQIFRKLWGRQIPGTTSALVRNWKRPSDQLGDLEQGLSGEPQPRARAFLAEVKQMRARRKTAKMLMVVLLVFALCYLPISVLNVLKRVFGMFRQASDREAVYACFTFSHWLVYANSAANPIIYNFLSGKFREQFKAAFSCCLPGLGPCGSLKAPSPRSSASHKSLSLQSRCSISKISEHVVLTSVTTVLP
TAAR1 agonist: human TAAR1 agonism. AID 624467. CHO RD-HGA16 TAAR1, Fluo-8 calcium fluorescence; vehicle wells 0%, saturating PEA agonist 100%. Q96RJ0. activation, % at 3 µM. 0.99% of 360,000 active;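 active means activation above the mean activation of all test compounds in the run plus 3 SD, cut at about 38% in these data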
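Assay system – CHO-derived RD-HGA16 cells with stable Gα16 and human TAAR1 · Compound dosing – one-point dosing at 3 µM (nominal) · Incubation – 17-24 h seeding, 75 min 37 °C dye, 30 min RT · Measured by – kinetic Fluo-8 calcium fluorescence · Control set – DMSO vehicle as 0%, PEA at EC100 as 100% · Repeats – single well for each compound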
CHO parental Ca: counter-screen: ATP calcium response change in parental CHO cells; parental CHO-K1, ATP-induced calcium, Fluo-8 fluorescence; inhibition, % at 5.6 µM; 0.63% of 330,000 active; AID 463079;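 active means inhibition above that plate's mean sample inhibition plus 3 SD, cut at about 26% in these data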;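 further: 0% = ATP-challenged DMSO wells and 100% = DMSO wells without ATP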
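Material – parental CHO cells · Reagent – ATP stimulus · Compound – single nominal dose of 5.6 µM per compound · Detection – Fluo-8 fluorescence · Read-out basis – percent inhibition of calcium signal · Controls – ATP-challenged DMSO wells low, unchallenged DMSO wells high · Repeats – no replicates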
TAAR1 antag: human TAAR1 antagonism. Q96RJ0. CHO RD-HGA16 TAAR1, Fluo-8 calcium fluorescence, antagonist. inhibition, % at 3 µM. 1.5% of 360,000 active;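 active means inhibition above a per-plate cutoff, the mean inhibition of test compounds on that plate plus 3 SD, cut at about 49% in these data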;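 further: 0% = DMSO plus EC80 beta-PEA response and 100% = DMSO alone without agonist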
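Test system: CHO RD-HGA16 cells bearing hTAAR1 | Reagent: β-PEA, EC80 | Compound dosing: 3 µM, single point | Schedule: Dye loading 75 min at 37 °C, then 30 min room temperature | Signal: Calcium fluorescence with Fluo-8 | Evaluation: Percent inhibition of PEA-evoked calcium signal, max/basal emission ratio | Control set: DMSO-only wells and EC80 β-PEA-stimulated wells | Repeats: Singlicate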
NTR1 agonist: agonists of human neurotensin receptor NTR1; P30989; NTR1-U2OS beta-arrestin-GFP spot imaging, agonist mode; activation, % at 20 µM; 0.17% of 330,000 active; AID 493036;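 active means activation at or above 40% of the spot to cytoplasm intensity ratio, with at least 20 cells analyzed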;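 further: 0% = DMSO without peptide and 100% = 100 nM NTR1 peptide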
OX1R antag-2: antagonists of human orexin 1 receptor; O43613; CHO/OX1R cells, Fluo-8 calcium fluorescence, orexin A; 0.43% of 330,000 active; inhibition, % at 5 µM;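 active means inhibition above its plate's threshold, mean inhibition of all tested compounds on the plate plus 3 SD, cut at about 37% in these data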;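 further: 0% = orexin A challenge wells and 100% = SB-334867-A antagonist wells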
OX1R Ca confirm: confirmation of human orexin 1 receptor antagonists. shares compounds with OX1R antag-2. CHO/OX1R cells, orexin A calcium Fluo-8 fluorescence. inhibition, % at 5 µM. 38% of 1,100 active. AID 492963; in the data active means inhibition above about 29%;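 further: 0% = agonist challenge alone and 100% = reference antagonist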
CHO Ca counter: counter-screen for OX1R antagonists: effect in parental CHO cells; shares compounds with OX1R antag-2; parental CHO-K1, ATP-induced calcium, Fluo-8 fluorescence; inhibition, % at 5.6 µM; 9.3% of 1,100 active;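 active means inhibition above a per-plate limit, the mean inhibition of that plate's test compounds plus 3 SD, cut at about 25% in these data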;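 further: 0% = ATP challenge with DMSO and 100% = DMSO without ATP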
OX1R HTRF confirm: OX1R (human) antagonism, HTRF confirmed. shares compounds with OX1R antag-1. OX1R-expressing cells, HTRF antagonist assay. inhibition, % at 6.6 µM. 49% of 1,800 active; in the data active means inhibition above about 55%;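 further: CHO cells expressing OX1R stimulated with orexin A at about EC80; 0% = agonist challenge alone and 100% = reference antagonist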
CHO-K1 HTRF: counter-screen: parental CHO-K1 HTRF response. shares compounds with OX1R antag-1. parental CHO-K1 cells, HTRF counterscreen. inhibition, % at 6.6 µM. 48% of 1,800 active; in the data active means inhibition above about 17%;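 further: 0% = agonist challenge with vehicle and 100% = vehicle alone without agonist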
The depositor's hits bear a star; / = no result shown. This is a sample that favours compounds with a hit; in the whole collection about 4% have one here.

SMILES	OX1R antag-1	TAAR1 agonist	CHO parental Ca	TAAR1 antag	NTR1 agonist	OX1R antag-2	OX1R Ca confirm	CHO Ca counter	OX1R HTRF confirm	CHO-K1 HTRF
CC(=O)Cc1nsc(NC(=O)c2ccc(-c3ccccc3Cl)o2)n1	80.5*	5.5	-26.1	6.5	-2.5	61.2*	2.8	7.7	40.4	7.0
CC(C)(O)c1cc2ccc(C#Cc3ccsc3)cc2c(=O)o1	70.8*	2.9	-17.9	7.2	2.3	59.7*	36.4*	-9.7	82.5*	-4.1
COCCCN1C(=O)c2ccc(C(=O)N3CCN(c4ccccc4OC)CC3)cc2C1=O	18.2	1.9	-14.8	-4.9	-1.3	-18.5	/	/	/	/
COc1ccc(C(=O)Nc2ccccc2C(=O)Nc2cc(C)ccn2)cc1	5.6	-1.9	-13.9	17.3	4.1	-43.5	/	/	/	/
Cc1ccc2nc(NC(=O)CSc3nc(=O)n(CCN(C)C)c4c3CCCC4)sc2c1	14.0	0.7	-45.3	3.9	4.8	-40.8	/	/	/	/
CCOc1ccc(NC(=O)CN(C)C(=O)c2cc(C)nc3ccccc23)cc1OCC	0.5	2.2	-9.1	9.7	-1.7	-23.3	/	/	/	/
O=C(NC1CCCCC1)C1CCCN(S(=O)(=O)c2cccc3cccnc23)C1 (stereo not drawn)	16.9	1.3	-13.6	-16.9	0.8	-22.2	/	/	/	/
COc1cc(-c2cc(C(=O)NCCc3ccc(S(N)(=O)=O)cc3)c3ccccc3n2)cc(OC)c1OC	6.4	2.6	-16.2	41.9	-0.6	-33.9	/	/	/	/
COc1ccccc1N(CC(=O)NC1CCCC1)C(=O)c1oc(C(C)(C)C)cc1C	52.3*	20.3	-23.6	9.1	0.7	40.8*	20.0	3.5	64.0*	0.8
O=C(NCc1ccccc1)[C@H]1CCCN1C(=O)[C@H]1CCCN1C(=O)N1CCCCC1	/	1.1	/	-0.6	/	/	/	/	/	/
CC(Oc1ccccc1F)c1nnc(SCC(=O)N(c2ccccc2)C2CCS(=O)(=O)C2)o1 (stereo not drawn)	8.4	2.2	-18.2	-18.6	1.9	-25.2	/	/	/	/
Cc1cccc2cc(C#N)c(NCCNS(=O)(=O)c3ccc4c(c3)OCCO4)nc12	72.8*	16.1	-1.6	10.0	4.1	34.0	32.1*	-4.7	63.8*	5.5
O=C(C1CCCN1S(=O)(=O)c1cccc2cccnc12)N1CCn2c1nc1ccccc12 (stereo not drawn)	95.9*	/	-6.0	/	1.1	44.9*	53.5*	-4.8	89.6*	1.9
CN(NC(=O)C(=O)NCc1ccco1)C(=O)NC1CCCCC1	/	1.2	/	-2.4	/	/	/	/	/	/
COc1ccc2c(Cl)c(C(=O)N/N=C/c3c(C)[nH]c4ccccc34)sc2c1	65.3*	0.2	2.9	25.1	10.2	40.8*	63.2*	0.6	93.0*	9.1
O=c1oc(CCCO)cc2ccc(C#Cc3ccsc3)cc12	41.5*	12.8	10.0	12.4	10.6	54.8*	19.9	9.5	33.6	1.2
Cn1c(SCC(=O)Nc2sccc2C(N)=O)nc2ccccc2c1=O	25.1	10.9	-18.8	-7.6	4.1	36.5	8.2	4.2	/	/
Cc1cc(=O)oc2c(C)c3occc3cc12	1.3	3.8	-3.2	5.1	1.5	-3.8	/	/	/	/
O=C(CSc1nc2ccccc2s1)NCc1ccc2c(c1)OCO2	44.4	4.5	-0.9	-5.0	-0.1	-12.6	/	/	/	/
CCOC(=O)c1c(NC(=O)COC(=O)CCOc2ccccc2C)sc(C(=O)NC)c1C	11.7	3.7	-34.3	-31.1	6.1	-24.2	/	/	/	/
O=C(Cn1cnc2ccccc21)N/N=C/c1ccccc1[N+](=O)[O-]	23.1	2.5	-3.0	-2.2	-0.5	-8.4	/	/	/	/
COc1ccc(OC)c(S(=O)(=O)NCC(c2ccco2)N2CCc3ccccc32)c1 (stereo not drawn)	89.9*	4.3	-8.7	2.2	2.4	73.7*	78.9*	-7.7	88.6*	4.2
CCOC(=O)C1CCCN(C(=O)c2cc(-c3ccco3)nc3ccccc23)C1 (stereo not drawn)	12.2	3.5	-18.5	-0.4	-0.8	-12.9	/	/	/	/
